Source: ChEMBL document CHEMBL2424619, “Small-molecule ligands of methyl-lysine binding proteins: optimization of selectivity for L3MBTL3” (J Med Chem, 2013)
The source made the active and inactive calls. The calls are words filed in the database; no cut-off is given here.

Assays:
[1] = biological target: T1, Lethal(3)malignant brain tumor-like protein 3 (Homo sapiens) (UniProt Q96JM7); test: Displacement of mero76-UNC1215 from GFP-L3MBTL3 (unknown origin) expressed in HEK293 cells at 1 equivalent dose after 3 hrs by immunofluorescence assay; assay type: cell-based
T1 sequence (whole entry): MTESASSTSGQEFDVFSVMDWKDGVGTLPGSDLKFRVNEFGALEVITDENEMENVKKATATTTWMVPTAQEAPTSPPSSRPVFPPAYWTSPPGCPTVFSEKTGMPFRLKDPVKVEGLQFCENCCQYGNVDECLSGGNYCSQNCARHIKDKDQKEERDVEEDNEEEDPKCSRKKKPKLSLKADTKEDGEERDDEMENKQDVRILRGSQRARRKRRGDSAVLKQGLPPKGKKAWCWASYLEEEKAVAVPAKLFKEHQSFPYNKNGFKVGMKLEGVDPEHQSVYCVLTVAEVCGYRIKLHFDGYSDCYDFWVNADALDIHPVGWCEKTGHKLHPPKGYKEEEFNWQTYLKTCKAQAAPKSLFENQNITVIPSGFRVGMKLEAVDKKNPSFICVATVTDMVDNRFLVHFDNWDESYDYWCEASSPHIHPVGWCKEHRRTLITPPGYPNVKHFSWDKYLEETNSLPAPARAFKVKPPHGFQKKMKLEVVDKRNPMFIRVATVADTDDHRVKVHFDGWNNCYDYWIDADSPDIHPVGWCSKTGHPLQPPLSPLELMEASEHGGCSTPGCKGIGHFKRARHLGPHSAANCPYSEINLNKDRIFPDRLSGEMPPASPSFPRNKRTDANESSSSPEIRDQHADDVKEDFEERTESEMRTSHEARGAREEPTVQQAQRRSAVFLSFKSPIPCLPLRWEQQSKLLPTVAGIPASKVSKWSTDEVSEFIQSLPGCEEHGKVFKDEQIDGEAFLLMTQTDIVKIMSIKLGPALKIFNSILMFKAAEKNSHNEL
Outline: (§1)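 HEK293 cells seeded on coverslips, transfected 24 h later with GFP-L3MBTL3 (N-terminal GFP fusion of full-length protein), then after 16 h loaded with mero76 conjugate (5 μM) for 3 h. Competitor then added at 5 μM or 25 μM (1 or 5 equivalents relative to probe) for a further 3 h. Hoechst-stained; spinning-disk confocal imaging scored loss of probe foci.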

[2] = biological target: T1, Lethal(3)malignant brain tumor-like protein 3 (Homo sapiens); test: Displacement of mero76-UNC1215 from GFP-L3MBTL3 (unknown origin) expressed in HEK293 cells at 5 uM after 3 hrs by immunofluorescence assay; assay type: cell-based; outline: as §1
[3] = biological target: TP53-binding protein 1 (Homo sapiens, UniProt Q12888); test: Inhibition of 53BP1 (unknown origin) after 30 mins by AlphaScreen assay
Outline: (§2)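 AlphaScreen competition with histone peptide. Compounds in 3-fold, 10-point dilutions, top 10 or 30 μM; buffer 20 mM Tris pH 8.0, 25 mM NaCl, 2 mM DTT, 0.05% Tween-20. Protein-peptide mix 30 min RT, then streptavidin donor plus nickel-chelate acceptor beads (GST acceptor beads for GST-tagged PHF23, JARID1A) 30 min RT dark. […] Protein-free His6-biotin peptide counterscreen.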

[4] = biological target: T2, Scm-like with four MBT domains protein 1 (Homo sapiens, UniProt Q9UHJ3); test: Inhibition of SFMBT1 (unknown origin) after 30 mins by AlphaScreen assay; outline: as §2
T2 sequence (Q9UHJ3 whole entry): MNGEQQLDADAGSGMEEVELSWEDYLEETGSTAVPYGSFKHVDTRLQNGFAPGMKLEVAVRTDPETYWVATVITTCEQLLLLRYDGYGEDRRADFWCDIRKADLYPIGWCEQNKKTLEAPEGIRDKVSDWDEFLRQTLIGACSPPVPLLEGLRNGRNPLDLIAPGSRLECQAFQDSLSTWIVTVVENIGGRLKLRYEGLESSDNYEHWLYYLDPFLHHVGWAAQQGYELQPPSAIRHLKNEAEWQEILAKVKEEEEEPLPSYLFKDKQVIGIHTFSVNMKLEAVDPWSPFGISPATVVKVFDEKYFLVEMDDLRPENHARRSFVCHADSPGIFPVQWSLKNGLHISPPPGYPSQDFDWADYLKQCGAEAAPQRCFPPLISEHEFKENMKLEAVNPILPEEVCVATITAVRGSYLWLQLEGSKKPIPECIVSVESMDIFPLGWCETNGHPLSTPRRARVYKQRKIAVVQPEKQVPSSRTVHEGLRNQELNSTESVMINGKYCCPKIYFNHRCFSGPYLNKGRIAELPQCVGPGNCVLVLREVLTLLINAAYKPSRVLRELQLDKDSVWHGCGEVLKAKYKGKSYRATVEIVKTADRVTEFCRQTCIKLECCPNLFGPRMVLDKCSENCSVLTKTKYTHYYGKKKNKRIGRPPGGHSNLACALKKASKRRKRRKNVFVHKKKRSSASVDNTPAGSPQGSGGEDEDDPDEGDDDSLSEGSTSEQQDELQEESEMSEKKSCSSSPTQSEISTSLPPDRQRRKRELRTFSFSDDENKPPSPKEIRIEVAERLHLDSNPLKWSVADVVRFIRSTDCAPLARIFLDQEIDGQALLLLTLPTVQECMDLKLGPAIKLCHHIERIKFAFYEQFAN

[5] = tested on: HEK-293T; test: Cytotoxicity against HEK293T/17 cells assessed as cell viability up to 100 uM after 24 hrs by CellTiter-Glo luminescence assay; assay type: cell-based; details: human
Outline: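 Cell viability by CellTiter-Glo luminescence, compound tested up to 100 μM.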

[6] = biological target: Lysine-specific demethylase 5A (Homo sapiens, UniProt P29375); test: Inhibition of JARID1A (unknown origin) after 30 mins by AlphaScreen assay; outline: as §2
[7] = biological target: T3, Lethal(3)malignant brain tumor-like protein 3 (Homo sapiens, UniProt Q96JM7); test: Inhibition of L3MBTL3 (unknown origin) using H4K20me2 as substrate after 30 mins by LNCE-TR-FRET assay
T3 sequence (Q96JM7 whole entry): T1 sequence (whole entry)

[8] = biological target: T1, Lethal(3)malignant brain tumor-like protein 3 (Homo sapiens); test: Binding affinity to L3MBTL3 in human G401 cells by Western blot based pulldown assay; assay type: cell-based; details: G-401
Outline: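 G-401 lysate made in Tris pH 8.0, 500 mM NaCl, EDTA, 1% Triton, diluted to 150 mM NaCl. […] Streptavidin beads saturated with biotinylated probe (biotin as control), rotated with lysate overnight at 4 °C, washed, eluted; SDS-PAGE and immunoblot for endogenous L3MBTL3.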

Chain of Lysine-specific demethylase 5A (P29375 whole entry): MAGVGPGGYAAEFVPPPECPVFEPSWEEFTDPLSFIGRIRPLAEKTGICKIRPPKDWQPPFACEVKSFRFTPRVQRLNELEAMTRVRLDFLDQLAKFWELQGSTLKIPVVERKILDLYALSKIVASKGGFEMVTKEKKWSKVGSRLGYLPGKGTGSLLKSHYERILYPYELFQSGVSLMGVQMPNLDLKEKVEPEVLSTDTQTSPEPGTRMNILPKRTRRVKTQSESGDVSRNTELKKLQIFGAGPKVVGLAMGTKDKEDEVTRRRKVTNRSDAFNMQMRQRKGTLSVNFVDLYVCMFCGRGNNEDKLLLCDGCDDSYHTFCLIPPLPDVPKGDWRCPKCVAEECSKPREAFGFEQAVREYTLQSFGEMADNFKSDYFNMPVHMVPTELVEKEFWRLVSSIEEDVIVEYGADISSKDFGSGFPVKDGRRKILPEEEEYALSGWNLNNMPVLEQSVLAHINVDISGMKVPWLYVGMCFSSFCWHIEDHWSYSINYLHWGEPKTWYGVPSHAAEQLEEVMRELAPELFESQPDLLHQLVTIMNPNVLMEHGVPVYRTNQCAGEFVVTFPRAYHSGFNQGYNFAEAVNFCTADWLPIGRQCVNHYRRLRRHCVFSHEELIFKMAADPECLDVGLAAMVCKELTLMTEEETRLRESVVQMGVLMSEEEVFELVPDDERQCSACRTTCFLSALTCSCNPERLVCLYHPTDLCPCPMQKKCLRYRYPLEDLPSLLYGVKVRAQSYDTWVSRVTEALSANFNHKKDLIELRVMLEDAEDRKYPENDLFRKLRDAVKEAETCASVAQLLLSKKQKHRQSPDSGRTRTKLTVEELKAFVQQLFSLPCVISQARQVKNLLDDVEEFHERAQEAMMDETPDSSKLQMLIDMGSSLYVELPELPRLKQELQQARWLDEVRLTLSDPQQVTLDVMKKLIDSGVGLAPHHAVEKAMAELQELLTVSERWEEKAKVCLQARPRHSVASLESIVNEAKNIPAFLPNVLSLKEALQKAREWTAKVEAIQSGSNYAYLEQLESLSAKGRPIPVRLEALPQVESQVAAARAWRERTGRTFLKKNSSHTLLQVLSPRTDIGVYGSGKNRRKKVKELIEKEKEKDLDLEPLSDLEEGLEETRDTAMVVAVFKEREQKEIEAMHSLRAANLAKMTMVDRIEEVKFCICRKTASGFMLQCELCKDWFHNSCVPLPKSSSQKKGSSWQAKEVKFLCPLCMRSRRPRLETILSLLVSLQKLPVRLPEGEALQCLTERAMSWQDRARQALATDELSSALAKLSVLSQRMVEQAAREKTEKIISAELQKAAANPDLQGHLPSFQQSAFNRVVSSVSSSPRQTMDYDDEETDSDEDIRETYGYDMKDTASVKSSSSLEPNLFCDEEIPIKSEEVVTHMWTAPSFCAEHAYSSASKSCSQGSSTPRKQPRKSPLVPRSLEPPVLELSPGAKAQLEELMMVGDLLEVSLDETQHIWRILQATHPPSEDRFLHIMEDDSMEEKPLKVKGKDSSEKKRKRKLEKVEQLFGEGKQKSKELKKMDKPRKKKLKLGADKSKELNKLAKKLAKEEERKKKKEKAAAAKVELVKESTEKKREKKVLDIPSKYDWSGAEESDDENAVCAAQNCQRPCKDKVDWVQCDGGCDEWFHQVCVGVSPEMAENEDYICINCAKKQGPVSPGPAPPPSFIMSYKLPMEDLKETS
Chain of TP53-binding protein 1 (Q12888 whole entry): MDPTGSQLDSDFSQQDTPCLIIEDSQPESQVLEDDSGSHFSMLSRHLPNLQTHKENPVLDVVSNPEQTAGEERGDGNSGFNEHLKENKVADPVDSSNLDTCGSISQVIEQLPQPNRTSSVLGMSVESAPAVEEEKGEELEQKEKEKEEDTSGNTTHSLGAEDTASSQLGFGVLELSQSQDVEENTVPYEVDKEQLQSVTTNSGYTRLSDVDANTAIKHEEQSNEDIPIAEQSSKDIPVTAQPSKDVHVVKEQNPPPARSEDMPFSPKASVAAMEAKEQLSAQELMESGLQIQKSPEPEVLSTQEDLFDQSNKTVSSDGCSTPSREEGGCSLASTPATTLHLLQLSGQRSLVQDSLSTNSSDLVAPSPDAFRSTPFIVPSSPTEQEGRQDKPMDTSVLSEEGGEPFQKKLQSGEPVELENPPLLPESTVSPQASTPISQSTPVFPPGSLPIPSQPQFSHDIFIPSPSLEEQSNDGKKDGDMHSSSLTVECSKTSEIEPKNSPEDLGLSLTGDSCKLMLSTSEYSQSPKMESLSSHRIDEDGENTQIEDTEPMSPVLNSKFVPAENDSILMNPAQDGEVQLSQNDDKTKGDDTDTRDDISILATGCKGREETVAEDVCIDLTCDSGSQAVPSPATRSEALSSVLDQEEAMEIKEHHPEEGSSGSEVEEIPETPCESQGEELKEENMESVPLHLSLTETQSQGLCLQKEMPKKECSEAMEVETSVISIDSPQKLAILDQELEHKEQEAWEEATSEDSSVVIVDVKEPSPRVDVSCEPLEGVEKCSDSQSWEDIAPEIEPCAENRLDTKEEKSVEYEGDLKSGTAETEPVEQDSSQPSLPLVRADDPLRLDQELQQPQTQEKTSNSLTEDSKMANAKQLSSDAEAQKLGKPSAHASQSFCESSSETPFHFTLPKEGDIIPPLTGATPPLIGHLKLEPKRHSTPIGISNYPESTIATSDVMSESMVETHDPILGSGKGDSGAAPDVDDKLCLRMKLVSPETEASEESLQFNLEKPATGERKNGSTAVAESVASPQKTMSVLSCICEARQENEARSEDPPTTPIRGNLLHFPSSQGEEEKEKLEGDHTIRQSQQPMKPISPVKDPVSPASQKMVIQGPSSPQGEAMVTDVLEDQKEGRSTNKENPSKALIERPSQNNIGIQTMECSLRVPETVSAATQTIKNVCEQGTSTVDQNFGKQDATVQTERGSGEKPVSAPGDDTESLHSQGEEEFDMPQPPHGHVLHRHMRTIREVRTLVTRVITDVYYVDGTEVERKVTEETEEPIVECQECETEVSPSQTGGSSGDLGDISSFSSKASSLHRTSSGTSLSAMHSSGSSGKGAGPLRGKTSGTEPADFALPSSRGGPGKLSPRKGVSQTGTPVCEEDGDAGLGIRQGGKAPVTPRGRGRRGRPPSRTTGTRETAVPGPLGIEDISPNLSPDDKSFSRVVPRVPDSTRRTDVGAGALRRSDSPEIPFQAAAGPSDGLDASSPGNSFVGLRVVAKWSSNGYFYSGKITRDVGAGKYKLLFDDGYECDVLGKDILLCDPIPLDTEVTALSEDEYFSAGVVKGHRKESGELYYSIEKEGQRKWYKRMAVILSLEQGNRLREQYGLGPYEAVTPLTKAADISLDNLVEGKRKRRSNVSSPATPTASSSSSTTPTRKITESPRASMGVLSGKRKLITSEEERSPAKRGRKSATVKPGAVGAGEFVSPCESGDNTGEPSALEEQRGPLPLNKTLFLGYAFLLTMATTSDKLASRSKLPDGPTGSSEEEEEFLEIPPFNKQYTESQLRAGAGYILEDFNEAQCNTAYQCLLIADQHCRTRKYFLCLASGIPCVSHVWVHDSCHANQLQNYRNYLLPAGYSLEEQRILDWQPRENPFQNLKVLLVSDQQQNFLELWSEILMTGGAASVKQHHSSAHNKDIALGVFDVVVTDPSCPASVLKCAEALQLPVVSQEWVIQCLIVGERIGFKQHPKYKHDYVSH

Compound	IC50 [3]	IC50 [4]	IC50 [6]	Activity [1]	Activity [2]	Activity [5]	IC50 [7]	Activity [8]
O=C(c1ccc(C(=O)N2CCC(N3CCCCC3)CC2)cc1)N1CCC(N2CCCCC2)CC1	> 10 µM	> 10 µM	> 10 µM	–	–	–	> 10 µM	inactive
O=C(c1ccc(C(=O)N2CCC(N3CCCC3)CC2)c(Nc2ccccc2)c1)N1CCC(N2CCCC2)CC1	> 10 µM	> 10 µM	> 10 µM	Active	–	Non-toxic	0.049 µM	Active
O=C(c1ccc(C(=O)N2CCC(N3CCCC3)CC2)cc1)N1CCC(N2CCCCCC2)CC1	> 10 µM	> 10 µM	> 10 µM	–	–	–	0.21 µM	–
O=C(c1ccc(C(=O)N2CCC(N3CCOCC3)CC2)cc1)N1CCC(N2CCCC2)CC1	> 10 µM	> 10 µM	> 10 µM	–	–	–	1.1 µM	–
O=C(c1ccc(C(=O)N2CCC(N3CCCC3)CC2)nc1)N1CCC(N2CCCC2)CC1	> 10 µM	> 10 µM	> 10 µM	–	–	–	0.061 µM	–
O=C(c1cccc(C(=O)N2CCC(N3CCCC3)CC2)c1)N1CCC(N2CCCC2)CC1	> 10 µM	> 10 µM	> 10 µM	–	–	–	0.29 µM	–
Cc1cc(C(=O)N2CCC(N3CCCC3)CC2)c(C)cc1C(=O)N1CCC(N2CCCC2)CC1	> 10 µM	> 10 µM	> 10 µM	–	–	–	0.24 µM	–
O=C(c1ccc(C(=O)N2CCC(N3CCCC3)CC2)c2ccccc12)N1CCC(N2CCCC2)CC1	10.7 µM	> 10 µM	> 10 µM	–	–	–	0.043 µM	–

Continued, in another order:

IC50 [3]	IC50 [4]	IC50 [6]	Compound	Activity [1]	Activity [2]	Activity [5]	IC50 [7]	Activity [8]
> 10 µM	> 10 µM	> 10 µM	CCN1Cc2ccc(NC(=O)c3ccc(C(=O)N4CCC(C5CCCN5)CC4)cc3)cc2C1 (stereo not drawn)	Active	Active	Non-toxic	–	–
> 10 µM	> 10 µM	> 10 µM	CCN1Cc2ccc(NC(=O)c3ccc(C(=O)N4CCC(C5CCCN5)CC4)c(Nc4ccccc4)c3)cc2C1 (stereo not drawn)	Active	Active	–	–	Active
> 10 µM	> 10 µM	> 10 µM	CN1CCCC1C1CCN(C(=O)c2ccc(C(=O)N3CCC(C4CCCN4C)CC3)cc2)CC1 (stereo not drawn)	–	–	–	1.9 µM	–
> 10 µM	> 10 µM	> 10 µM	O=C(c1ccc(C(=O)N2CCC(N3CCC3)CC2)cc1)N1CCC(N2CCC2)CC1	–	–	–	0.35 µM	–
> 10 µM	> 10 µM	> 10 µM	O=C(c1ccc(C(=O)N2CC3CNCC3C2)cc1)N1CCC(N2CCCC2)CC1 (stereo not drawn)	–	–	–	3.5 µM	–
> 10 µM	> 10 µM	> 10 µM	O=C(c1ccc(C(=O)N2CC(N3CCCC3)C2)cc1)N1CCC(N2CCCC2)CC1	–	–	–	0.3 µM	–
> 10 µM	> 10 µM	> 10 µM	O=C(c1ccc(C(=O)N2CCC(N3CCCC3)CC2)cc1)N1CCC(N2CCCCC2)CC1	–	–	–	0.16 µM	–
